Screening data (PubChem)
Only some compounds are listed: those with a hit (about 12% of all), similar ones and a draw of the others.
Autophagy mod = autophagy modulators in MEF cells, primary screen, imaging, high-content, MEF GFP-LC3 | calls only at 10 µM (by protocol) | AID 463193, 2010 | MEF GFP-LC3 puncta imaging; test concentration mostly 10 µM | actives 0.98% (n = 190,000);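 active means percentage of spot-positive cells more than 3 SD above its plate mean, without a fluorescence outlier flag or 80% toxicity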;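 further: spot-positive cell cutoff set from DMSO-treated cells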
bCat nuc transl = modulators of beta-catenin nuclear translocation, primary screen, imaging, HeLa cells, immunofluorescence, high-content | nuclear translocation activity, % at 5 µM | actives 0.3% (n = 190,000) | AID 1665, 2009;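 active means nuclear translocation activity above 50% at 5 µM, with a well cell count of 50 or more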;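 further: per-cell ratio of nuclear to cytoplasmic median beta-catenin stain intensity; plate controls were DMSO negative control for no effect and GSK-3 inhibitor IX positive control for full effect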
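Read-out: Nuclear/cytoplasmic beta-catenin signal ratio, % activation | Assay system: Human HeLa cell line | Times: 24 h compound exposure at 37°C, 5% CO2 | Signal: Fluorescence imaging of beta-catenin antibody stain plus DAPI | Dosing: 5 µM primary, 0.02–20 µM confirmation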
CHOP inhibitor = inhibitors of CHOP promoter induction, primary screen, cell-based, unfolded protein response, luciferase reporter. inhibition, % at 10 µM. AID 2732, 2010. CHO-K1 CHOP-promoter luciferase, tunicamycin-induced, 15-18 h. actives 3.8% (n = 220,000);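 active means compounds that reduced the stress-induced luciferase reporter signal by more than about 70% of percent inhibition, limit read from the data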;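 further: 0% = tunicamycin plus vehicle and 100% = wells without tunicamycin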
Dynein transport = inhibitors of GR-EGFP nuclear translocation, primary screen, dynein cargo transport inhibitor project, imaging, high-content, 3617.4 mouse cells; test concentration mostly 20 µM; stimulated with dexamethasone, 1 µM; stronger effect = lower value; z-score, hits read low; actives 0.47% (n = 220,000); AID 1381, 2008;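 active means plate z-score of nuclear minus cytoplasmic receptor signal below a set negative limit, without overly bright fluorescence or cell loss, cut at about -3.5 in these data, passing the limit was not always enough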;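 further: z-score of nuclear minus cytoplasmic ring GR-EGFP intensity difference per well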
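Also added: dexamethasone, 1.0 µM final. Medium: tet-free, stripped-serum medium. Detection: fixed, Hoechst-stained cells imaged at 10x for EGFP. Read-out: nuclear-to-cytoplasmic GR-EGFP distribution per well. Times: induction 48 h, compound 1 h, agonist 30 min.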
Lmaj promast = Leishmania major promastigote growth inhibition, primary screen. Leishmania major promastigotes, resazurin fluorescence viability. inhibition, % at 10 µM. actives 9% (n = 200,000). AID 1063, 2008; in the data active means inhibition above about 50%;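 further: promastigotes grown with compound for 44 hours at 28 °C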
MT stabilize HCS = microtubule stabilizers in HeLa cells, primary screen, imaging, high-content imaging; HeLa tubulin immunostaining HCS, 24 h; share of cells brighter than vehicle mean+2SD; % tubulin-high responders, % at 10 µM; actives 0.83% (n = 200,000); AID 2205, 2009;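 active means plate Z-score above 3 for both tubulin-high and condensed-nucleus cell shares, with cell loss under 80%, at 10 µM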;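 further: anti alpha tubulin signal scored within the nucleus-defined area of each cell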
CHOP confirm = retest of CHOP induction inhibitors, confirmation, cell-based. shares compounds with CHOP inhibitor. inhibition, % at 10 µM. AID 504437, 2011. actives 45% (n = 2,100). CHO-CHOP promoter luciferase reporter, tunicamycin-induced, luminescence;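 active means mean of three repeat readings of reporter signal inhibition above a set limit, cut at about 70% in these data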;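 further: 0% = tunicamycin plus vehicle and 100% = wells lacking tunicamycin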
Numbers without * were called inactive; i = inactive; nt = no result given; + = active, no number.

SMILES	Autophagy mod	bCat nuc transl	CHOP inhibitor	Dynein transport	Lmaj promast	MT stabilize HCS	CHOP confirm
CCC(Cc1ccccc1)n1c(=S)[nH]c2ccccc2c1=O (stereo unspecified)	i	nt	97*	0.052	18	2	82*
Cc1ccc(OCC(=O)Nc2cccc(S(=O)(=O)N3CCCCCC3)c2)c([N+](=O)[O-])n1	i	0	14	-0.27	30	1	nt
CC(C)(C)c1ccc(C(=O)Nc2ccc(CC(=O)O)cc2)o1	i	nt	98*	0.57	-11	2	92*
CCNC(=S)N/N=C1\CCCCc2ccccc21	i	nt	-8	-0.36	-3	4	nt
CCCC(=O)Nc1cccc(-c2nc3cc(C)c(C)cc3o2)c1	i	-1	105*	-0.52	0	3	-15
CC(C)C(=O)Nc1ccc(S(=O)(=O)Nc2nccc(/C=C/c3ccccc3)n2)cc1	i	-3	27	0.17	-9	6	nt
CCN1C(=O)c2ccccc2Sc2ccc(C(=O)NCCCN3CCOCC3)cc21	i	1	22	-0.098	0	4	nt
O=C(Nc1ccc(N2CCCC2)cc1)c1ccc([N+](=O)[O-])cc1Cl	i	0	2	-1.7	-5	2	nt
O=[N+]([O-])c1cccc(-c2nc3ccccc3s/c2=N/O)c1	nt	-1	17	0.55	nt	nt	nt
Cc1nn(-c2ccc(F)cc2)c2nc(N)c(C#N)c(-c3cccs3)c12	i	-1	100*	-0.79	-2	3	42
CCn1c(=O)c(C(=O)Nc2nc3ccccc3[nH]2)c(O)c2ccccc21	i	-3	nt	-0.53	33	5	120*
C=CCN1C(=O)C(O)=C(C(C)=O)C1c1ccccc1F (stereo unspecified)	i	1	-9	0.83	3	5	nt
CCCN(CCC)C(=O)CSc1nc2ccccc2c(=O)n1C1CCCC1	i	0	97*	0.17	30	3	4
COc1ccc(/C=C(\C#N)c2nc3ccc(C)cc3[nH]2)cc1Oc1ccc(C(F)(F)F)cc1[N+](=O)[O-]	+	1	102*	-0.3	1	4	58
COC(=O)NC(NC(=S)Nc1cccc(C)c1)C(Cl)(Cl)Cl (stereo unspecified)	i	0	14	-0.31	13	2	nt
Cc1ccc(C)c(OCc2ccc(C(=O)N3N=C(C(F)F)CC3(O)C(F)F)o2)c1 (stereo unspecified)	i	nt	108*	-0.46	-4	1	120*
CCN(CC)c1ccc(NC2=C(Cl)C(=O)c3ccccc3C2=O)cc1	i	-1	107*	-4.4*	19	3	-11
COc1ccc(Cl)cc1NC(=O)c1cc(-c2cc(C)ccc2O)n[nH]1	nt	-1	100*	-0.17	nt	nt	-9
COc1cc(C(=O)O/N=C2\C=CC(=O)C(C)=C2)cc(OC)c1OC	i	2	108*	-2.7	101*	2	99*
O=C(/C=C/c1ccco1)NCC1COc2ccccc2O1 (stereo unspecified)	nt	0	-8	0.36	nt	nt	nt
Clc1nc2c(-c3ccccc3)nnn2c2ccccc12	nt	1	101*	-1.7	nt	nt	-80
Clc1ccc(/C=C/c2ncc3ccccn23)cc1	i	2	17	-0.56	9	2	nt
Cc1c(C(=O)C(=O)NCc2ccco2)c2ccccc2n1C	i	0	11	0.43	0	4	nt
CCn1c(O)c(/C=C2\C=NN=C2c2ccccc2)sc1=S	nt	-1	98*	0.29	nt	nt	14
Cc1cc(/C=C2\C(=O)NN(c3ccccc3)C2=O)c(C)n1-c1ccccc1O	nt	0	96*	1.4	nt	nt	15
SMILES	Autophagy mod	bCat nuc transl	CHOP inhibitor	Dynein transport	Lmaj promast	MT stabilize HCS	CHOP confirm
CCCOC(=O)/C(=C\C=C\c1ccco1)NC(=O)c1ccccc1	i	1	-31	-0.53	18	3	nt
COc1ccc(CCN2C(=NC(=O)CC(C)C)SC3CS(=O)(=O)CC32)cc1OC (stereo unspecified)	nt	-1	0	0.82	nt	nt	nt
CC(=O)SC(C[N+](=O)[O-])c1cn(C(C)=O)c2ccccc12 (stereo unspecified)	i	1	106*	0.81	18	4	-60
Cc1cc(=O)oc2cc(OCC(=O)N/N=C/c3cc([N+](=O)[O-])ccc3O)ccc12	i	2	37	0.068	-3	7	nt
C=CCOc1ccc(CNc2ccc(NC(=O)CCC)cc2)cc1OCC	i	3	4	-0.22	39	7	nt
CCOc1ccccc1CNc1ccc(N2CCOCC2)c(C(=O)O)c1	i	0	26	1.4	-3	1	nt
Cc1ccc(C)c(N2CCN(C(=O)C(Cc3ccccc3)n3cccc3)CC2)c1 (stereo unspecified)	i	nt	64	-0.61	22	4	nt
CC(C)CC(=O)Nc1nnc(SCC(=O)NCc2ccc3c(c2)OCO3)s1	i	-1	8	-1.2	-11	1	nt
CC(C)(C)c1ccc(NC(=O)Nc2ccc(F)cc2)cc1	i	1	103*	-0.35	-4	2	107*
Cc1ccc2nsnc2c1NC(=O)c1cccc([N+](=O)[O-])c1	i	-2	11	-0.41	-1	5	nt
Cc1ccc(C2=NN(C(=O)c3cccs3)C(c3ccccc3O)C2)cc1 (stereo unspecified)	+	1	103*	-0.88	13	4	105*
COCCNC(=S)N(Cc1cc2cc(C)ccc2n2nnnc12)C1CCCC1	i	-2	-3	2.3	12	5	nt
O=C(Nc1ccc(F)c(Cl)c1)Nc1csc2ccccc12	nt	-1	99*	-0.34	nt	nt	26
CSc1cccc(NC(=O)COc2cccc3ccccc23)c1	i	0	106*	-0.28	-1	2	16
CCOC(=O)C(NC(=O)Nc1cccc(C)n1)(OCC(F)(F)F)C(F)(F)F (stereo unspecified)	i	nt	106*	-0.59	-6	5	95*
Cc1cccc(C)c1Nc1nnc(SCC(=O)Nc2ncc(C(F)(F)F)cc2Cl)s1	i	nt	24	0.15	-2	3	nt
CC(/C=C1\SC(=O)N(CC(=O)Nc2ccc(O)cc2)C1=O)=C\c1ccccc1	i	nt	96*	-0.75	-1	3	-43
O=C(Cc1cccc2ccccc12)NC(NC(=S)Nc1ccccc1Cl)C(Cl)(Cl)Cl (stereo unspecified)	i	0	104*	0.21	7	5	-14
